Results reported in ChEMBL document CHEMBL2406982, “Structure-activity relationships of new cyanothiophene inhibitors of the essential peptidoglycan biosynthesis enzyme MurF” (Eur J Med Chem, 2013).
Values after ≈ are worked out from the molar mass of the structure shown. Active and inactive are the calls of the source. No cut-off for these calls is given here.

What was measured:
[1] = tested on: Escherichia coli; assay: Inhibition of Escherichia coli MurF using D-Ala-D-Ala/UMtri-mDAP as substrate assessed as residual activity at 100 uM after 15 mins by Malachite green method
Outline: (§1)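 Purified E. coli MurF in 50 mM Hepes pH 8.0, 50 mM MgCl2, 0.005% Triton X-114, with D-Ala-D-Ala, UMtri-mDAP and ATP. Compound was added in DMSO (final 5% v/v). Mixtures were incubated 15 min at 37 °C, quenched with Biomol reagent, and absorbance was read at 650 nm after 5 min. Runs were in duplicate. Residual activity was taken versus DMSO-only controls. IC50 came from residual activity at seven concentrations.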

[2] = tested on: Staphylococcus aureus; assay: Inhibition of Staphylococcus aureus MurF using D-Ala-D-Ala/UMtri-L-Lys as substrate assessed as residual activity at 100 uM after 15 mins by Malachite green method
Outline: (§2)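 S. aureus MurF, purified, assayed in 50 mM Hepes pH 8.0 with 20 mM MgCl2 and 0.005% Triton X-114, with D-Ala-D-Ala, UMtri-L-Lys and ATP. Compound was in DMSO (5% v/v final). After 15 min at 37 °C, Biomol reagent was added and A650 was read 5 min later. Duplicates were run. Residual activity was relative to 5% DMSO controls. IC50 was read as 50% residual activity across seven concentrations.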

[3] = tested on: Staphylococcus aureus; assay: Antimicrobial activity against Staphylococcus aureus SH1000 by broth microdilution method; type: functional, organism-based
Outline: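 MIC by broth microdilution in Mueller-Hinton broth following CLSI guidelines.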

[4] = tested on: Streptococcus pneumoniae; assay: Antimicrobial activity against Streptococcus pneumoniae R6 by broth microdilution method; type: functional
Outline: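 MIC by CLSI broth microdilution in Mueller-Hinton broth supplemented with 5% (v/v) lysed horse blood.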

[5] = Inhibition of Streptococcus pneumoniae MurF using D-Ala-D-Ala/UMtri-L-Lys as substrate after 15 mins by Malachite green method
Outline: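 Purified S. pneumoniae MurF in 50 mM Hepes pH 8.0, 50 mM MgCl2, 0.005% Triton X-114, with D-Ala-D-Ala, UMtri-L-Lys and ATP. Compound was added in DMSO (5% v/v final). Reactions ran 15 min at 37 °C, were stopped with Biomol malachite green reagent, and A650 was measured after 5 min. Runs were in duplicate. Residual activity was versus DMSO controls. IC50 was from seven concentrations.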

[6] = tested on: Escherichia coli; assay: Antimicrobial activity against Escherichia coli AB734 by broth microdilution method; type: functional, organism-based
Outline: (§3)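 Broth microdilution MIC per CLSI guidelines in Mueller-Hinton broth. E. coli 1411 and AB734 were also tested with added polymyxin B nonapeptide to permeabilise the outer membrane.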

[7] = tested on: Escherichia coli; assay: Antimicrobial activity against Escherichia coli 1411 by broth microdilution method; type: functional, organism-based; outline: as §3
[8] = Inhibition of Escherichia coli MurF using D-Ala-D-Ala/UMtri-mDAP as substrate after 15 mins by Malachite green method; outline: as §1
[9] = Inhibition of Staphylococcus aureus MurF using D-Ala-D-Ala/UMtri-L-Lys as substrate after 15 mins by Malachite green method; outline: as §2

SMILES	Activity [1] [%]	Activity [2] [%]	Activity [3]	MIC [4] [µg/mL]	IC50 [5] [µM]	Activity [6]	Activity [7]	IC50 [8] [µM]	IC50 [9] [µM]
N#Cc1c(NC(=O)c2cc(S(=O)(=O)N3CCOCC3)c(Cl)cc2Cl)sc2c1CCN(C(=O)c1ccccc1)C2	93	107	inactive	> 128	27	inactive	inactive	–	–
COc1cc(CN2CCc3c(sc(NC(=O)c4cc(S(=O)(=O)N5CCOCC5)c(Cl)cc4Cl)c3C#N)C2)cc(OC)c1O	–	–	inactive	16 (≈ 24 µM)	48	inactive	inactive	78	84
N#Cc1c(NC(=O)c2cc(S(=O)(=O)N3CCOCC3)c(Cl)cc2Cl)sc2c1CCN(Cc1ccc(-c3nnn[nH]3)cc1)C2	–	–	inactive	> 128	0.3	inactive	inactive	55	120
N#Cc1ccc(CN2CCc3c(sc(NC(=O)c4cc(S(=O)(=O)N5CCOCC5)c(Cl)cc4Cl)c3C#N)C2)c(F)c1	58	–	inactive	> 128	1.92	inactive	inactive	–	92
N#Cc1c(NC(=O)c2cc(S(=O)(=O)N3CCOCC3)c(Cl)cc2Cl)sc2c1CCN(Cc1ccc(O)cc1)C2	68	84	inactive	> 128	0.18	inactive	inactive	–	–
N#Cc1c(NC(=O)c2cc(S(=O)(=O)N3CCC(=O)CC3)c(Cl)cc2Cl)sc2c1CCCC2	102	103	inactive	> 128	3.37	inactive	inactive	–	–
CC(C)(C)OC(=O)N1CCc2c(sc(NC(=O)c3cc(S(=O)(=O)N4CCOCC4)c(Cl)cc3Cl)c2C#N)C1	88	78	inactive	128 (≈ 213 µM)	19	inactive	inactive	–	–
N#Cc1c(NC(=O)c2cc(S(=O)(=O)N3CCOCC3)c(Cl)cc2Cl)sc2c1CCN(CCC1CCNCC1)C2.O=C(O)C(F)(F)F	93	84	inactive	> 128	0.6	inactive	inactive	–	–
N#Cc1c(NC(=O)c2cc(S(=O)(=O)N3CCOCC3)c(Cl)cc2Cl)sc2c1CCN(Cc1cc(O)ccc1O)C2	81	79	inactive	32 (≈ 51.3 µM)	2.75	inactive	inactive	–	–
CC(C)(C)OC(=O)N1CCC(CCN2CCc3c(sc(NC(=O)c4cc(S(=O)(=O)N5CCOCC5)c(Cl)cc4Cl)c3C#N)C2)CC1	–	–	inactive	–	–	inactive	inactive	–	–
CC(=O)Oc1ccc(C2CCc3c(sc(NC(=O)c4cc(S(=O)(=O)N5CCOCC5)c(Cl)cc4Cl)c3C#N)C2)cc1 (configuration not stated)	91	103	inactive	> 128	0.12	inactive	inactive	–	–
N#Cc1c(NC(=O)c2cc(S(=O)(=O)N3CCC(O)CC3)c(Cl)cc2Cl)sc2c1CCCC2	104	101	inactive	64 (≈ 124 µM)	10.5	inactive	inactive	–	–
N#Cc1c(NC(=O)c2cc(S(=O)(=O)N3CCCC(C(=O)O)C3)c(Cl)cc2Cl)sc2c1CCCC2 (configuration not stated)	100	102	inactive	> 128	50	inactive	inactive	–	–
N#Cc1c(NC(=O)c2cc(S(=O)(=O)N3CCOCC3)c(Cl)cc2Cl)sc2c1CCN(Cc1ccc(O)c(O)c1)C2	78	64	inactive	> 128	0.43	inactive	inactive	–	–
N#Cc1c(NC(=O)c2cc(S(=O)(=O)N3CCOCC3)c(Cl)cc2Cl)sc2c1CCN(CC1CCCCC1)C2	63	64	inactive	> 128	0.46	inactive	inactive	–	–
COc1ccc(C2CCc3c(sc(NC(=O)c4cc(S(=O)(=O)N5CCOCC5)c(Cl)cc4Cl)c3C#N)C2)cc1 (configuration not stated)	90	85	inactive	> 128	0.17	inactive	inactive	–	–
CCOC(=O)C1CCCN(S(=O)(=O)c2cc(C(=O)Nc3sc4c(c3C#N)CCCC4)c(Cl)cc2Cl)C1 (configuration not stated)	94	93	inactive	–	131	inactive	inactive	–	–
CC1CCCCN1S(=O)(=O)c1cc(C(=O)Nc2sc3c(c2C#N)CCCC3)c(Cl)cc1Cl (configuration not stated)	107	103	inactive	> 128	3.75	inactive	inactive	–	–
N#Cc1c(NC(=O)c2cc(S(=O)(=O)N3CCC(C(=O)O)CC3)c(Cl)cc2Cl)sc2c1CCCC2	102	96	inactive	64 (≈ 118 µM)	17.9	inactive	inactive	–	–
COc1cc(CN2CCc3c(sc(NC(=O)c4cc(S(=O)(=O)N5CCOCC5)c(Cl)cc4Cl)c3C#N)C2)ccc1O	–	64	inactive	> 128	4.15	inactive	inactive	98	–
Cl.N#Cc1c(NC(=O)c2cc(S(=O)(=O)N3CCOCC3)c(Cl)cc2Cl)sc2c1CCNC2	94	81	inactive	128	47	inactive	inactive	–	–
